# Reference: publication PMC4975651 (Molecular cell, 2016)
# What was measured:
# [1] = test system: N-terminal truncated version of ZMYND8-PBP (residue 103-426); experiment: ITC, N-terminal truncated ZMYND8-PBP; format: binding, human; settings: H3K4me0 (1-25aa)
# How it was run: (§1)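 ZMYND8 PHD/Bromo/PWWP region, with its point and deletion mutants, was cloned into a bacterial GST-fusion expression vector and expressed as recombinant protein. Binding to histone H3 peptides was measured by isothermal titration calorimetry, and KD was taken from the titration.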
# [2] = test system: ZMYND8-PBP, alanine mutation of D104; experiment: ITC, ZMYND8-PBP alanine mutant of D104; format: binding, human; settings: H3K4me0 (1-25aa)
# How it was run: as §1
# [3] = test system: ZMYND8-PBP, alanine mutation of E124; experiment: ITC, ZMYND8-PBP alanine mutant of E124; format: binding, human; settings: H3K4me0 (1-25aa)
# How it was run: as §1
# ZMYND8-PBP, D108A = experiment: ITC, ZMYND8-PBP alanine mutant of D108; format: binding, human; settings: H3K4me0 (1-25aa)
# How it was run: as §1
# [4] = test system: GST-tagged ZMYND8-PB (ZMYND8-PHD/Bromo); experiment: Peptide pull-down assay, GST-tagged ZMYND8-PB; format: binding, human; settings: biotinylated peptides
# How it was run: (§2)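 Biotinylated histone peptides were used to pull down GST-tagged ZMYND8 fragments expressed in bacteria from a GST-fusion vector. These fragments were PHD/Bromo, PHD/Bromo/PWWP, or deletion mutants of PHD/Bromo. The deletion mutants were tested against the H3 (1-21) peptide.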
# [5] = test system: ZMYND8-PBP, alanine mutation of D96; experiment: ITC, ZMYND8-PBP alanine mutant of D96; format: binding, human; settings: H3K4me0 (1-25aa)
# How it was run: as §1
# [6] = test system: ZMYND8-PBP, alanine mutation of D99; experiment: ITC, ZMYND8-PBP alanine mutant of D99; format: binding, human; settings: H3K4me0 (1-25aa)
# How it was run: as §1
# ZMYND8-PBP, F109D = experiment: ITC, ZMYND8-PBP F109D; format: binding, human; settings: H3K4me0 (1-25aa), relative to ZMYND8-PBP
# How it was run: as §1
# ZMYND8-PHD = experiment: Peptide pull-down assay, ZMYND8-PHD alone; format: binding, human; settings: H3 (1-21) peptide
# How it was run: as §2
# [7] = molecular target: T1, ZMYND8-PHD/Bromo (ZMYND8-PB) (Homo sapiens, UniProt Q9ULU4); experiment: Isothermal titration calorimetry; format: binding; settings: ITC
# T1 sequence (Q9ULU4 75-268 limits assumed): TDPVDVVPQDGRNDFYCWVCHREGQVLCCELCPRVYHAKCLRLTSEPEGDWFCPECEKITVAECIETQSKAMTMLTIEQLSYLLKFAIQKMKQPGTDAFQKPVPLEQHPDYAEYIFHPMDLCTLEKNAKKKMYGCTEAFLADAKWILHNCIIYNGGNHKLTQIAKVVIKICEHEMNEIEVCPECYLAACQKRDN
# How it was run: as §1
# [8] = molecular target: T2, ZMYND8-PHD/Bromo/PWWP (ZMYND8-PBP) (Homo sapiens, UniProt Q9ULU4); experiment: Isothermal titration calorimetry; format: binding; settings: ITC
# T2 sequence (Q9ULU4 93-426 isoform Q9ULU4-10): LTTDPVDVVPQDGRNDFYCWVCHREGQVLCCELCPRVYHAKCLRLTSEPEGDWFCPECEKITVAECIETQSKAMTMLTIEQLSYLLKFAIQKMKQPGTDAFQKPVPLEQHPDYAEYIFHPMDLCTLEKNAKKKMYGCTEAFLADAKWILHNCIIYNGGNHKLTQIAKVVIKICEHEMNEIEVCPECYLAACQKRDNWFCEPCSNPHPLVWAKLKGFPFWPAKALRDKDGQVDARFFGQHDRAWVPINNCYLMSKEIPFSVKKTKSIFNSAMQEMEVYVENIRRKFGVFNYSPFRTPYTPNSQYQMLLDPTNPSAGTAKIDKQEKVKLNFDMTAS
# How it was run: as §1
substance,measurement,setting,value
"H3K4me0: unmethylated H3K4 (H3 [1-21aa]; referred to as ""H3K4me0"")",H3K4me0-binding activity of truncated ZMYND8-PBP,[1],significant losses
same,H3K4me0-binding activity of mutant,[2],significant losses
same,H3K4me0-binding activity of mutant,[3],significant losses
same,H3K4me0-binding activity of mutant,"ZMYND8-PBP, D108A",significant losses
same,"interaction with ZMYND8-PB (pull-down), 300 mM NaCl wash",[4],interacted
same,H3K4me0-binding activity of mutant,[5],significant losses
same,H3K4me0-binding activity of mutant,[6],significant losses
same,enhancement of PBP's binding activity by F109D,"ZMYND8-PBP, F109D",~ 11 fold
same,interaction with ZMYND8-PHD alone (pull-down),ZMYND8-PHD,did not interact
same,Kd,[7],~15 µM
same,Kd,[8],~7.2 µM
